Measured values reported in ChEMBL document CHEMBL4334422, “Toxicities and beneficial protection of H2S donors based on nonsteroidal anti-inflammatory drugs” (Medchemcomm, 2019).
Calls of active or inactive are those of the source. The calls are words filed in the database; no cut-off is given here.

Legend:
[1] = Toxicity in Wistar kyoto rat assessed as eosinophil ratio in blood at 0.01 mmol/kg, ip administered for 14 days (reference value: 1.8%); type: organism-based; conditions: in vivo, 336 h
Procedure, shortened: (§1)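 Normal WKY rats (6 per group) received compound in 10% 1,3-propanediol intraperitoneally daily for 14 days. Controls received an equal volume of vehicle. Urine was collected in metabolic cages throughout dosing. At the end of dosing, blood was taken from the eyeball for haematology, and urine parameters were analysed.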

[2] = Toxicity in Wistar kyoto rat assessed as red blood cell count in blood at 0.01 mmol/kg, ip administered for 14 days (reference value: 6.83 10^12/L); type: organism-based; conditions: in vivo, 336 h
Procedure, shortened: (§2)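 Normal WKY rats, 6 per group, received an intraperitoneal injection once daily for 14 consecutive days. The compound was dissolved in 10% 1,3-propanediol, and controls received an equal volume of vehicle. Urine was collected in metabolic cages during dosing. At the end, blood was drawn from the eyeball for haematology, and urinalysis values were compared with the vehicle group.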

[3] = Toxicity in Wistar kyoto rat assessed as hemoglobin count in blood at 0.01 mmol/kg, ip administered for 14 days (reference value: 138 g/L); type: organism-based; conditions: in vivo, 336 h; procedure, shortened: as §1
[4] = Toxicity in Wistar kyoto rat assessed as leukocyte in urine at 0.01 mmol/kg, ip administered for 14 days (reference value: 10 ca cells/uL); type: organism-based; conditions: in vivo, 336 h; procedure, shortened: as §2
[5] = Toxicity in Wistar kyoto rat assessed as urobilinogen level in urine at 0.01 mmol/kg, ip administered for 14 days (reference value: 1 umol/L); type: organism-based; conditions: in vivo, 336 h; procedure, shortened: as §2
[6] = Toxicity in Wistar kyoto rat assessed as occult blood cells level in urine at 0.01 mmol/kg, ip administered for 14 days (reference value: 10 /uL); type: organism-based; conditions: in vivo, 336 h; procedure, shortened: as §2
[7] = Toxicity in Wistar kyoto rat assessed as ketone body level in urine at 0.01 mmol/kg, ip administered for 14 days (reference value: 4 umol/L); type: organism-based; conditions: in vivo, 336 h; procedure, shortened: as §2
[8] = Toxicity in Wistar kyoto rat assessed as glucose in urine at 0.01 mmol/kg, ip administered for 14 days; type: organism-based; conditions: in vivo, 336 h; procedure, shortened: as §1
H9c2 [9] = assay: Cytoprotective activity against H2O2-induced toxicity in rat H9c2 cells assessed as increase in cell viability pretreated with compound followed by H2O2 addition and measured after 1 hrs relative to control; type: functional
Procedure, shortened: (§3)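 H9c2 cells were injured with H₂O₂ (400 µM) for 1, 4 or 8 h to give light, medium and heavy damage, in the presence of compound at 10–80 µM. Acetaminophen or ibuprofen served as controls. Viability was measured as mean ± SD of three experiments. SOD and MDA contents were measured as mean ± SD of four experiments. Morphology was assessed by Giemsa staining under light microscopy.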

H9c2 [10] = assay: Cytoprotective activity against H2O2-induced toxicity in rat H9c2 cells assessed as decrease in MDA level pretreated with compound followed by H2O2 addition and measured after 8 hrs; type: functional, cell-based; procedure, shortened: as §3
[11] = Toxicity in Wistar kyoto rat assessed as lymphocyte ratio in blood at 0.01 mmol/kg, ip administered for 14 days (reference value: 42.1%); type: organism-based; conditions: in vivo, 336 h; procedure, shortened: as §2
[12] = Toxicity in Wistar kyoto rat assessed as basophilic ratio in blood at 0.01 mmol/kg, ip administered for 14 days (reference value: 2.2%); type: organism-based; conditions: in vivo, 336 h; procedure, shortened: as §1
[13] = Toxicity in Wistar kyoto rat assessed as platelet count in blood at 0.01 mmol/kg, ip administered for 14 days (reference value: 670 10^9/L); type: organism-based; conditions: in vivo, 336 h; procedure, shortened: as §2
[14] = Toxicity in Wistar kyoto rat assessed as leukocyte count in blood at 0.01 mmol/kg, ip administered for 14 days (reference value: 6.88 10^9/L); type: organism-based; conditions: in vivo, 336 h; procedure, shortened: as §2
[15] = Toxicity in Wistar kyoto rat assessed as bilirubin level in urine at 0.01 mmol/kg, ip administered for 14 days (reference value: 10 umol/L); type: organism-based; conditions: in vivo, 336 h; procedure, shortened: as §1
[16] = Toxicity in Wistar kyoto rat assessed as urine pH at 0.01 mmol/kg, ip administered for 14 days (reference value: 8.4); type: organism-based; conditions: in vivo, 336 h; procedure, shortened: as §2
[17] = Half life of compound in pH 7.4 phosphate buffer at 40 mM in presence of TECP or cysteine by methylene blue dye based UV-Vis spectrophotometric method; type: physicochemical; conditions: phosphate buffer with TECP or cysteine
Procedure, shortened: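 A 40 mM compound solution in pH 7.4 phosphate buffer was mixed with TECP or L-cysteine (1.0 mM) as promoter. Aliquots were mixed with methylene blue reagent, and after 20 min absorbance was read at 670 nm. H₂S was quantified against a Na₂S standard curve, and concentration-versus-time release curves were plotted to give half-lives.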

[18] = Toxicity in Wistar kyoto rat assessed as neutrophil ratio in blood at 0.01 mmol/kg, ip administered for 14 days (reference value: 54.7%); type: organism-based; conditions: in vivo, 336 h; procedure, shortened: as §2
[19] = Toxicity in Wistar kyoto rat assessed as nitrite level in urine at 0.01 mmol/kg, ip administered for 14 days; type: organism-based; conditions: in vivo, 336 h; procedure, shortened: as §2
[20] = Cardiotoxicity in SHR rat assessed as neatly arranged myocardial fibers at 10 mg/kg, ip administered for 14 days by H and E staining based microscopic assay; type: toxicity, organism-based; conditions: in vivo, 336 h
Procedure, shortened: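 SHRs were given 10 mg·kg⁻¹ intraperitoneally per day for 14 consecutive days, with an ibuprofen comparator and a normal control. Myocardial tissue was then removed. Sections were HE-stained for light microscopy and also examined by transmission electron microscopy at 6000, 10000 and 20000-fold.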

H9c2 [21] = assay: Cytotoxicity against rat H9c2 cells assessed as reduction in cell viability at 10 to 80 uM incubated for 24 hrs; type: cell-based; conditions: h9c2, 24 h
Procedure, shortened: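 Rat cardiac H9c2 cells were grown in DMEM with 10% FBS and penicillin/streptomycin at 37 °C and 5% CO₂. They were seeded at 5×10⁴ cells/mL and allowed to adhere for 8 h. Cells were exposed to 10, 40 or 80 µM compound for 24 h, and survival was compared with untreated cells.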

H9c2 [22] = assay: Cytoprotective activity against H2O2-induced toxicity in rat H9c2 cells assessed as increase in cell viability at 10 to 80 uM pretreated with compound followed by H2O2 addition and measured after 8 hrs relative to control; type: functional; procedure, shortened: as §3
H9c2 [23] = assay: Cytoprotective activity against H2O2-induced toxicity in rat H9c2 cells assessed as increase in cell viability at 80 uM pretreated with compound followed by H2O2 addition and measured after 1 hrs relative to control; type: functional; procedure, shortened: as §3
[24] = Toxicity in Wistar kyoto rat assessed as Vc in urine at 0.01 mmol/kg, ip administered for 14 days; type: organism-based; conditions: in vivo, 336 h; procedure, shortened: as §1
[25] = Toxicity in Wistar kyoto rat assessed as proportion in urine at 0.01 mmol/kg, ip administered for 14 days (reference value: 1.01); type: organism-based; conditions: in vivo, 336 h; procedure, shortened: as §2
H9c2 [26] = assay: Cytoprotective activity against H2O2-induced toxicity in rat H9c2 cells assessed as increase in SOD level at 10 to 80 uM pretreated with compound followed by H2O2 addition and measured after 8 hrs; type: functional, cell-based; procedure, shortened: as §3
[27] = Toxicity in Wistar kyoto rat assessed as protein level in urine at 0.01 mmol/kg, ip administered for 14 days (Rvb =0 g/L); type: organism-based; conditions: in vivo, 336 h; procedure, shortened: as §2
[28] = Toxicity in Wistar kyoto rat assessed as monocyte ratio in blood at 0.01 mmol/kg, ip administered for 14 days (reference value: 0.5%); type: organism-based; conditions: in vivo, 336 h; procedure, shortened: as §2
[29] = Toxicity in Wistar kyoto rat assessed as light staining in cytoplasm of liver tissue at 10 mg/kg, ip administered for 14 days by H and E staining based assay; type: organism-based; conditions: in vivo, 336 h
Procedure, shortened: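 WKY rats were dosed intraperitoneally at 10 mg/kg daily for 14 days, using the 10% 1,3-propanediol vehicle, with a vehicle control group. Liver and kidney were collected and fixed immediately in 4% glutaraldehyde. Sections were stained with haematoxylin and eosin and scored for structural change under light microscopy.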

| Compound | Activity [1] | Activity [2] | Activity [3] | Activity [4] | Activity [5] | Activity [6] | Activity [7] | Activity [8] | Activity (H9c2 [9]) | Activity (H9c2 [10]) | Activity [11] | Activity [12] | Activity [13] | Activity [14] | Activity [15] | pH [16] | half-life at 40000 µM [17] | Activity [18] | Activity [19] | Activity (H9c2 [21]) | other results |
| --- | --- | --- | --- | --- | --- | --- | --- | --- | --- | --- | --- | --- | --- | --- | --- | --- | --- | --- | --- | --- | --- |
| CC(=O)Nc1ccc(OC(=O)CCCCC2CCSS2)cc1 (stereo not given) | 2.6% | 6.08 ×10¹² /L | 135 g/L | Non-Toxic | 3.3 µmol/L | 80 µL⁻¹ | 4000 µmol/L | Non-Toxic | Dose-dependent effect | Dose-dependent effect | 64.2% | 0.2% | 194 ×10⁹ /L | 2.89 ×10⁹ /L | 12 µmol/L | 7.5 | 14.1 min | 31.7% | Non-Toxic | Non-Toxic | Activity [20]: Non-Toxic; Activity (H9c2 [22]): 8.6%; Activity (H9c2 [23]): 13.3%; Activity [24]: Non-Toxic; Ratio [25]: 1.005; Activity (H9c2 [26]): Active; Activity [27]: 3.2 g/L; Activity [28]: 1.3% |
| CC(C)Cc1ccc(C(C)C(=O)Oc2ccc(-c3cc(=S)ss3)cc2)cc1 (stereo not given) | 2.6% | 5.9 ×10¹² /L | 136 g/L | 500 µL⁻¹ | 66 µmol/L | Non-Toxic | 500 µmol/L | Non-Toxic | Dose-dependent effect | Dose-dependent effect | 60.4% | 0.2% | 114 ×10⁹ /L | 3.27 ×10⁹ /L | 50 µmol/L | 7.5 | 1.4 min | 35.9% | Toxic | Non-Toxic | Activity [29]: Toxic; Activity (H9c2 [22]): < 5%; Activity (H9c2 [23]): 9.4%; Activity [24]: Non-Toxic; Ratio [25]: 1.005; Activity (H9c2 [26]): Active; Activity [27]: 3 g/L; Activity [28]: 0.9% |
| CC(C)Cc1ccc(C(C)C(=O)Oc2ccc(C(N)=S)cc2)cc1 (stereo not given) | 1% | 5.5 ×10¹² /L | 119 g/L | 70 µL⁻¹ | 16 µmol/L | Non-Toxic | Non-Toxic | Non-Toxic | Dose-dependent effect | Dose-dependent effect | 52.8% | 0% | 161 ×10⁹ /L | 1.72 ×10⁹ /L | 17 µmol/L | 7.5 | 20.1 min | 44.4% | Non-Toxic | Non-Toxic | Activity [29]: Toxic; Activity [20]: Non-Toxic; Activity (H9c2 [22]): < 5%; Activity (H9c2 [23]): 11.9%; Activity [24]: Non-Toxic; Ratio [25]: 1.005; Activity (H9c2 [26]): Active; Activity [27]: 3 g/L; Activity [28]: 1.8% |
